Source: paper PMC6370590 (European journal of pharmaceutical sciences : official …, 2018)
Values belong to the compound of their own block, whether it stands above or below them.

Legend:
[1] = molecular target: T1, 14M_zTDP2^cat (humanized zebrafish TDP2 catalytic domain) (Danio rerio, UniProt Q5XJA0, A139S/C239T/C322L/D120S/K240R/K309Q/K314L/L136N/P317T/R321K/S320C/T315G/V316I/V319A/Y318A); experiment: 14M_zTDP2^cat fluorescence-based biochemical assay; conditions: for LE (ligand efficiency): LE = 1.4 x pIC50 / HAC; for LELP (ligand efficiency dependent lipophilicity): LELP = LE / cLogP as printed; for LLE (lipophilic ligand efficiency): LLE = pIC50 - cLogP; for TDP2 inhibition, SAR statement: compared with hit 11a
T1 sequence (Q5XJA0 120-369 D120S/L136N/A139S/C239T/K240R/K309Q/K314L/T315G/V316I/P317T/Y318A/V319A/S320C/R321K/C322L): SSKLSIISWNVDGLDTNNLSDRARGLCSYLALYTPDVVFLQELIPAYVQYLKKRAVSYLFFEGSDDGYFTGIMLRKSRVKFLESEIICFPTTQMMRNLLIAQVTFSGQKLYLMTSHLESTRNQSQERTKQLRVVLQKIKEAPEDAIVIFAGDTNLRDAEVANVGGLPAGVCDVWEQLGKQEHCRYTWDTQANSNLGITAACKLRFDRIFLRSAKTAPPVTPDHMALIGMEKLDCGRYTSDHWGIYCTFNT
In short: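 Humanized zebrafish TDP2 catalytic domain (residues 120–369), 6.25 pM final, pre-incubated 10 min with test compound in pH 7.4 Tris buffer (10 mM MgCl₂, 80 mM KCl, 0.05% Tween-20, 1 mM DTT). Reaction started with 1 μM (final) FAM-phosphotyrosyl-GATCT-BHQ-1 substrate at 25 °C. Fluorescence ([…]) read kinetically over 60 min. % inhibition normalised to DMSO and no-enzyme controls. IC₅₀ fitted from 10–12 concentrations.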

SUMO hTDP2^cat = molecular target: T2, SUMO hTDP2^cat (Homo sapiens, UniProt O95551); experiment: SUMO hTDP2^cat fluorescence-based biochemical assay
T2 sequence (O95551 110-362): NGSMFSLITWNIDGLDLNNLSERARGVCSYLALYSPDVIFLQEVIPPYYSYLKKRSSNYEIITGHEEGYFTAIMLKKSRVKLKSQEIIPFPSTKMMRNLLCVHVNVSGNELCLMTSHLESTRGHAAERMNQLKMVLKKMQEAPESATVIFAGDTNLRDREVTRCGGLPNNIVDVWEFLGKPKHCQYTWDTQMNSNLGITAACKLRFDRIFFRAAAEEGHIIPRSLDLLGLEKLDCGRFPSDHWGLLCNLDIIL

- TDP2 inhibition, SAR statement [1]: no inhibition was observed
Structure (SMILES): COc1ccc2nc(NC(=N)N)[nH]c(=O)c2c1 [Compound 15, 1-(6-Methoxy-4-oxo-3,4-dihydroquinazolin-2-yl)guanidine]

- IC50 (SUMO hTDP2^cat): 113 ± 10 µM
- LE (ligand efficiency) [1]: 0.32
- LELP (ligand efficiency dependent lipophilicity) [1]: 4.9
- LLE (lipophilic ligand efficiency) [1]: 2.3
Structure (SMILES): COc1ccc2nc(NC(=N)N)nc(C)c2c1 [Compound 11a, 1-(6-Methoxy-4-methylquinazolin-2-yl) guanidine]

More lines, now with the values behind:

Structure (SMILES): Cc1ccc(-c2nn3c(-c4ccco4)nnc3s2)cc1C [Compound 19a, 6-(3,4-Dimethylphenyl)-3-(furan-2-yl)-[1,2,4]triazolo[3,4-b][1,3,4] thiadiazole]
- LE (ligand efficiency) [1]: 0.30
- LELP (ligand efficiency dependent lipophilicity) [1]: 14
- LLE (lipophilic ligand efficiency) [1]: 0.29

Structure (SMILES): COc1ccccc1-c1nn2c(-c3ccco3)nnc2s1 [Compound 19b, 3-(Furan-2-yl)-6-(2-methoxyphenyl)-[1,2,4]triazolo[3,4-b][1,3,4]thiadiazole]
- TDP2 inhibition ([1]; concentrations up to 100 µM): did not exhibit significant TDP2 inhibition

Structure (SMILES): CCOc1ccc2nc(NC(=N)N)nc(C)c2c1 [Compound 11b, 1-(6-Ethoxy-4-methylquinazolin-2-yl) guanidine]
- TDP2 inhibition, SAR statement [1]: did not interfere significantly with the activity

Structure (SMILES): COc1ccc2nc(Nc3nc(C)c(C)c(=O)[nH]3)nc(C)c2c1 [Compound 12a, 2-((6-Methoxy-4-methylquinazolin-2-yl)amino)-5,6-dimethylpyrimidin-4(3H)-one]
- fold increase in potency over the original HTS hit 11a (SUMO hTDP2^cat; ratio of IC50 values): 6.4 fold

Structure (SMILES): Cc1nc(NC(=N)N)nc2ccc(Cl)cc12.Cl [Compound 11c, 1-(6-Chloro-4-methylquinazolin-2-yl) guanidine hydrochloride]
- inhibitory activity ([1]; up to 200 µM, vs. 11a): abrogated completely the inhibitory activity
